According to ChEMBL document CHEMBL4334471, “Discovery of 1,8-disubstituted-[1,2,3]triazolo[4,5-c]quinoline derivatives as a new class of Hippo signaling pathway inhibitors” (Bioorg Med Chem Lett, 2019):
Activity calls are given as the source filed them. The rule behind the calls is not given here.

Columns and labels:
[1] = system: Serine/threonine-protein kinase Chk2 (Homo sapiens), O96017 [R145W]; experiment: Inhibition of recombinant human CHK2 R145W mutant (5 to end residues) assessed as residual activity at 10 uM using KKKVSRSGLYRSPSMPENLNRPR as substrate incubated for 40 mins in presence of [gamma-33ATP] by scintillation counting based radiometry assay relative to control
Mus musculus = organism: Mus musculus; experiment: Inhibition of mouse Arg M982V/A562 mutant (27 to end residues) assessed as residual activity at 10 uM using EAIYAAPFAKKK as substrate incubated for 40 mins in presence of [gamma-33ATP] by scintillation counting based radiometry assay relative to control
[2] = system: Eukaryotic elongation factor 2 kinase (Homo sapiens), O00418 [H23R]; experiment: Inhibition of recombinant human eEF-2K H23R mutant (2 to end residues) assessed as residual activity at 10 uM using RKKFGESEKTKTK as substrate at 40 mins in presence of [gamma-33ATP] by scintillation counting based radiometry assay relative to control
Sequence of Eukaryotic elongation factor 2 kinase (Homo sapiens), O00418 [H23R] (O00418 whole entry H23R): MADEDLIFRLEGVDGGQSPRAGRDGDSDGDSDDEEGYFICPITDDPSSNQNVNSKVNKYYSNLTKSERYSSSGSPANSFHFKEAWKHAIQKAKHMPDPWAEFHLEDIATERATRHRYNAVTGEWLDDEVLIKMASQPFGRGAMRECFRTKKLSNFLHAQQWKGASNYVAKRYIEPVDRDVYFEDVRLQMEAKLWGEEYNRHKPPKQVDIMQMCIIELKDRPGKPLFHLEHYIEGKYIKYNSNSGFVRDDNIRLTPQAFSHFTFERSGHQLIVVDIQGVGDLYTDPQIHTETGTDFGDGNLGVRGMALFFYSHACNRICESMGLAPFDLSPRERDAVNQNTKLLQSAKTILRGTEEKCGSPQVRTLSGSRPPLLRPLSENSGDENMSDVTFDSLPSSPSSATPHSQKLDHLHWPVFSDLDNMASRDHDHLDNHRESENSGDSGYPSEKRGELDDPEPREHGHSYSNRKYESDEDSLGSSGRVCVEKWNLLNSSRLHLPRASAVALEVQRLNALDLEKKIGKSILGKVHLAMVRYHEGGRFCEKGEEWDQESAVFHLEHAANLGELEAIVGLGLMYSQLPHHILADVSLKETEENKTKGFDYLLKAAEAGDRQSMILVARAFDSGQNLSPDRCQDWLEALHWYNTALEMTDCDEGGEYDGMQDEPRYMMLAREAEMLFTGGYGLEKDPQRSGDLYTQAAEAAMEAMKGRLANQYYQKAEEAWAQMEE

[3] = system: RAC-gamma serine/threonine-protein kinase (Homo sapiens), Q9Y243 [S472D]; experiment: Inhibition of recombinant human PKBgamma S472D mutant (117 to end residues) assessed as residual activity at 10 uM using GRPRTSSFAEGKK as substrate incubated for 40 mins in presence of [gamma33P]ATP by scintillation counting based radiometry assay relative to control
[4] = molecular target: Serine/threonine-protein kinase LATS1 (Homo sapiens, UniProt O95835); experiment: Binding affinity to recombinant human LATS1 (Q678 to V1130 residues) expressed in bacterial expression system assessed as dissociation constant by Kinomescan method
Sequence of Serine/threonine-protein kinase LATS1 (O95835 whole entry, the tested form may be a part): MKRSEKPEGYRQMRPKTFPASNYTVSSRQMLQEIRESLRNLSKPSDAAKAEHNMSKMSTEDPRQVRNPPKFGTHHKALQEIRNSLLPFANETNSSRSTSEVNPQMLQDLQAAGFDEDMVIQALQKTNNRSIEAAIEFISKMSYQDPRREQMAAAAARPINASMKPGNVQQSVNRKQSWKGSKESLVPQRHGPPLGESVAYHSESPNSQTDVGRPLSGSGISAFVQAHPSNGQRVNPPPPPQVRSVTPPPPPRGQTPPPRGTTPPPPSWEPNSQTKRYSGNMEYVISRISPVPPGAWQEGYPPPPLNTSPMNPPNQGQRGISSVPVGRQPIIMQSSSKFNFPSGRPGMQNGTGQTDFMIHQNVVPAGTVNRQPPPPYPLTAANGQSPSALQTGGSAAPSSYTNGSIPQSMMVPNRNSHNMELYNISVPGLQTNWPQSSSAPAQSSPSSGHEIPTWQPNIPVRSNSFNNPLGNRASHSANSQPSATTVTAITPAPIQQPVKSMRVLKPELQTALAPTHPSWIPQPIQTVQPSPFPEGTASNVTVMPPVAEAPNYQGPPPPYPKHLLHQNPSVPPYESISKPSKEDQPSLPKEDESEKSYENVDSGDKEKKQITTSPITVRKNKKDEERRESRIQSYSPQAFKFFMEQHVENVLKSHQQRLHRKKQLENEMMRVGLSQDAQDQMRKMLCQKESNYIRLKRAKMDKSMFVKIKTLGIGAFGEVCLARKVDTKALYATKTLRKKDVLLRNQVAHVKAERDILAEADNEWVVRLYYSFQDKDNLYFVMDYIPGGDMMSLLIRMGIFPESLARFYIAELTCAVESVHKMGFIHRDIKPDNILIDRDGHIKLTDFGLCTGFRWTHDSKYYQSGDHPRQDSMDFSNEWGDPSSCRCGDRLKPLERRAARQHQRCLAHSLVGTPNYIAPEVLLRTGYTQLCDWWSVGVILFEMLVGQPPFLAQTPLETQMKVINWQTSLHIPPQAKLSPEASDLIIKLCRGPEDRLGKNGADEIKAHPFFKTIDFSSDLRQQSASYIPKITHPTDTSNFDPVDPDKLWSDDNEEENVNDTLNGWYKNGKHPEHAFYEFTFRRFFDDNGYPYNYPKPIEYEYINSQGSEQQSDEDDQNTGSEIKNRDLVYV
Outline: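 KINOMEscan competition binding assay. Kinase bound at each concentration of test compound was quantified by qPCR and plotted against log10 compound concentration to derive Kd.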

[5] = molecular target: Serine/threonine-protein kinase 4 (Homo sapiens, UniProt Q13043); experiment: Inhibition of recombinant full-length human MST1 assessed as residual activity using KKSRGDYMTMQIG as substrate measured after 40 mins in presence of [gamma33P]ATP by scintillation counting based radiometry assay
Sequence of Serine/threonine-protein kinase 4 (Q13043 whole entry): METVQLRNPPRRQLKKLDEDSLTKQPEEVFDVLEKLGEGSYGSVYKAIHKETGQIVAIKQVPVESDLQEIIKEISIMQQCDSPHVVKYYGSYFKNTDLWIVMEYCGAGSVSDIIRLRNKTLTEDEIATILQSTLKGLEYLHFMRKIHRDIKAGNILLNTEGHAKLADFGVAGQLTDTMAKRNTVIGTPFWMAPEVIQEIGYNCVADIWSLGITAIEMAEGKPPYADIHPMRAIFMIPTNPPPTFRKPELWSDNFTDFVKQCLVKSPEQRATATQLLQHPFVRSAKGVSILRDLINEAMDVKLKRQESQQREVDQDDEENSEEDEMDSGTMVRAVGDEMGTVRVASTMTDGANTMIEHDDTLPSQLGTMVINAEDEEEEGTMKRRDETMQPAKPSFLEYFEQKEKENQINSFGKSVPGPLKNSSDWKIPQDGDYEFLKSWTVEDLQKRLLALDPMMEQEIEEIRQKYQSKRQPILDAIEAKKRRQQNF
Outline: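 Outsourced kinase profiling of MST1 by a commercial service (Eurofins); activity reported as mean ± SEM of 2 replicates.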

Homo sapiens [6] = organism: Homo sapiens; experiment: Inhibition of recombinant human EphB2 A848S/K918E mutant (560 to end residues) assessed as residual activity at 10 uM using KTFCGTPEYLAPEVRREPRILSEEEQEMFRDFDYIADWC as substrate at 40 mins in presence of [gamma-33ATP] by scintillation counting based radiometry assay relative to control
[7] = molecular target: Mitogen-activated protein kinase kinase kinase 2 (Homo sapiens) (UniProt Q9Y2U5); experiment: Inhibition of recombinant full length human MEKK2 assessed as residual activity at 10 uM using myelin basic protein as substrate incubated for 40 mins in presence of [gamma-33ATP by scintillation counting based radiometry assay relative to control
Sequence of Mitogen-activated protein kinase kinase kinase 2 (Homo sapiens) (Q9Y2U5 whole entry): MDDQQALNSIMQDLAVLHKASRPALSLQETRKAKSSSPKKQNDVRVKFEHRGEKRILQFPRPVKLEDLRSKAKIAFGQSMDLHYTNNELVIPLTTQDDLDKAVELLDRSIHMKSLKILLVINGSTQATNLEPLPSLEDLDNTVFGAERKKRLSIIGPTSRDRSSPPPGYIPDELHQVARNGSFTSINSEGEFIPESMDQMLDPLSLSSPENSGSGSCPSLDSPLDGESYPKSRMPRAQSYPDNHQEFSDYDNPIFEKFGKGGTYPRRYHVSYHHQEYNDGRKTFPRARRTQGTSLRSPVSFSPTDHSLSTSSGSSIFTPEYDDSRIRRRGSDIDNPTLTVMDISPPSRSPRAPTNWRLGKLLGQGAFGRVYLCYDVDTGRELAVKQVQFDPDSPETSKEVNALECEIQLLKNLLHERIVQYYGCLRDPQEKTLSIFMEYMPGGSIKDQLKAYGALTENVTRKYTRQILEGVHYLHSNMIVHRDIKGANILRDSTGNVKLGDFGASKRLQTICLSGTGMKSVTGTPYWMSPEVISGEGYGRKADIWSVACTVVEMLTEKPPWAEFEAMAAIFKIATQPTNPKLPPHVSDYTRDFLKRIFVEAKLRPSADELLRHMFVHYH

[8] = molecular target: Serine/threonine-protein kinase Nek11 (Homo sapiens) (UniProt Q8NG66); experiment: Inhibition of recombinant full length human NEK11 assessed as residual activity at 10 uM using myelin basic protein as substrate measured after 40 mins in presence of [gamma33P]ATP by scintillation counting based radiometry assay relative to control
Sequence of Serine/threonine-protein kinase Nek11 (Homo sapiens) (Q8NG66 whole entry, the tested form may be a part): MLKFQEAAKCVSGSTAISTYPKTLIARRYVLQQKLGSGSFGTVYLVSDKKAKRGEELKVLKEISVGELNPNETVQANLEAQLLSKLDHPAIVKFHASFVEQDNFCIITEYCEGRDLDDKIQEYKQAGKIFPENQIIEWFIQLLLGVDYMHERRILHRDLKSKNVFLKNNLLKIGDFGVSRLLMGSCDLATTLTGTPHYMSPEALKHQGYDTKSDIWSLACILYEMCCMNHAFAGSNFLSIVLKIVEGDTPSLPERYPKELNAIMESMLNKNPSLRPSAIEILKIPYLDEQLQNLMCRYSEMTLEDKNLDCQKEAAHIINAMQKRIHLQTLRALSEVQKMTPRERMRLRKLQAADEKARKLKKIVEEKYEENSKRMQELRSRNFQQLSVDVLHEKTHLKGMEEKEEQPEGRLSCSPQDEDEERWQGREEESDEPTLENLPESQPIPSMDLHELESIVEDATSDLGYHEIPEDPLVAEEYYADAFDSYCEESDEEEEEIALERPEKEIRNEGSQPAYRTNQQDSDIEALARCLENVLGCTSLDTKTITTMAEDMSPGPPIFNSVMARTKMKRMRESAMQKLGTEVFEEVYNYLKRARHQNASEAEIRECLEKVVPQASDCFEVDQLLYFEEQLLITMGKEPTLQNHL

Homo sapiens [9] = organism: Homo sapiens; experiment: Inhibition of recombinant human Plk4 S34T mutant (1 to 273 residues) assessed as residual activity at 10 uM using casein as substrate incubated for 40 mins in presence of [gamma33P]ATP by scintillation counting based radiometry assay relative to control
[10] = molecular target: Serine/threonine-protein kinase 25 (Homo sapiens) (UniProt O00506); experiment: Inhibition of recombinant human STK25 (1 to 308 residues) assessed as residual activity at 10 uM using RLGRDKYKTLRQIRQ as substrate incubated for 40 mins in presence of [gamma33P]ATP by scintillation counting based radiometry assay relative to control
Sequence of Serine/threonine-protein kinase 25 (Homo sapiens) (O00506 whole entry, looked up, the tested form may be a part): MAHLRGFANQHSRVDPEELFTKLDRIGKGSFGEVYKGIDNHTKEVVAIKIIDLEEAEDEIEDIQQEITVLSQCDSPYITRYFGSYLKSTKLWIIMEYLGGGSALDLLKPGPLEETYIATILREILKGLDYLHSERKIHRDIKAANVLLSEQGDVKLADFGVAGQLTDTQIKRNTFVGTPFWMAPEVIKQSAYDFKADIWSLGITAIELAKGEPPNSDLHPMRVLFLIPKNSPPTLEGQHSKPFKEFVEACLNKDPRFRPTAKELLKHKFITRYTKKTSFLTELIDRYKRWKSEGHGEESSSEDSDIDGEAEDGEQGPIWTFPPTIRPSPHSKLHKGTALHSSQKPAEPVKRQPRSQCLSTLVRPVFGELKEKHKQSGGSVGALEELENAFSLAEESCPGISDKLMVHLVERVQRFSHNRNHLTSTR

[11] = molecular target: Mitogen-activated protein kinase kinase kinase 9 (Homo sapiens) (UniProt P80192); experiment: Inhibition of recombinant human MLK1 (134 to 414 residues) assessed as residual activity at 10 uM using casein as substrate incubated for 40 mins in presence of [gamma-33ATP by scintillation counting based radiometry assay relative to control
[12] = molecular target: Transcriptional coactivator YAP1 (Homo sapiens) (UniProt P46937); experiment: Induction of YAP nuclear translocation in human A549 cells at 10 uM incubated for 8 hrs by immunofluorescence based confocal microscopy; type: cell-based
Outline: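 A549-CTGF reporter cells were treated for 8 h at 10 µM, with 0.1% DMSO as vehicle control. Cells were then fixed, permeabilized and probed with anti-YAP antibody. DAPI stained the nuclei, and YAP localization was imaged by immunofluorescence.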

[13] = molecular target: Serine/threonine-protein kinase haspin (Homo sapiens) (UniProt Q8TF76); experiment: Inhibition of human Haspin (471 to end residues ) assessed as residual activity at 10 uM using RARTLSFAEPG as substrate after 40 mins by [gamma-33ATP] radiometric assay relative to control
[14] = molecular target: Myotonin-protein kinase (Homo sapiens) (UniProt Q09013); experiment: Inhibition of recombinant human DMPK (1 to 549 residues) assessed as residual activity at 10 uM using KKSRGDYMTMQIG as substrate at 40 mins in presence of [gamma-33ATP] by scintillation counting based radiometry assay relative to control
[15] = molecular target: Tyrosine-protein kinase CSK (Homo sapiens) (UniProt P41240); experiment: Inhibition of recombinant human CSK assessed as residual activity at 10 uM poly(Glu, Tyr) 4:1 as substrate incubated 40 mins in presence of [gamma-33ATP] by scintillation counting based radiometry assay relative to control
Sequence of Tyrosine-protein kinase CSK (Homo sapiens) (P41240 2-450 limits assumed): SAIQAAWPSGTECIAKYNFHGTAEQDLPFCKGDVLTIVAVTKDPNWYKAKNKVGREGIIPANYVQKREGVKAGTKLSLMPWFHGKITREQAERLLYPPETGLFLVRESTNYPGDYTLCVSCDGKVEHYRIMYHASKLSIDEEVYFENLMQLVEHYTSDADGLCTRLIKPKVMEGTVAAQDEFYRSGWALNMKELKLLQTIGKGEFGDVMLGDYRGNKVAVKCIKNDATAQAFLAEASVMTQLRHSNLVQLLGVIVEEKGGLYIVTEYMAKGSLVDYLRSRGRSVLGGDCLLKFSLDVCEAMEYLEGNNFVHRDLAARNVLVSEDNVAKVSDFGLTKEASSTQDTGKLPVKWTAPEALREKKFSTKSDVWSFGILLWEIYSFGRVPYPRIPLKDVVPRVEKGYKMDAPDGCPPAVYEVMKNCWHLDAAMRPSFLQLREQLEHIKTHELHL

[16] = molecular target: CDC7/Cyclin B1 (Homo sapiens) (UniProt P14635+O00311); experiment: Inhibition of recombinant full length human CD7/CyclinB1 assessed as residual activity at 10 uM using Histone H1 as substrate incubated for 40 mins in presence of [gamma-33ATP] by scintillation counting based radiometry assay relative to control; type: protein-complex assay
[17] = molecular target: Tyrosine-protein kinase HCK (Homo sapiens) (UniProt P08631); experiment: Inhibition of human HCK (230 to 497 residues) assessed as residual activity at 10 uM using Cdc2 peptide as substrate after 40 mins by [gamma-33ATP] radiometric assay relative to control
[18] = molecular target: Insulin receptor-related protein (Homo sapiens) (UniProt P14616); experiment: Inhibition of human IRR (943 to 1266 residues) assessed as residual activity at 10 uM using myelin basic protein as substrate after 40 mins by [gamma-33ATP] radiometric assay relative to control
[19] = system: RAC-beta serine/threonine-protein kinase (Homo sapiens), P31751 [S474D]; experiment: Inhibition of recombinant human PKBbeta S474D mutant (120 to end residues) assessed as residual activity at 10 uM using GRPRTSSFAEGKK as substrate incubated for 40 mins in presence of [gamma33P]ATP by scintillation counting based radiometry assay relative to control
Sequence of RAC-beta serine/threonine-protein kinase (Homo sapiens), P31751 [S474D] (P31751 whole entry S474D): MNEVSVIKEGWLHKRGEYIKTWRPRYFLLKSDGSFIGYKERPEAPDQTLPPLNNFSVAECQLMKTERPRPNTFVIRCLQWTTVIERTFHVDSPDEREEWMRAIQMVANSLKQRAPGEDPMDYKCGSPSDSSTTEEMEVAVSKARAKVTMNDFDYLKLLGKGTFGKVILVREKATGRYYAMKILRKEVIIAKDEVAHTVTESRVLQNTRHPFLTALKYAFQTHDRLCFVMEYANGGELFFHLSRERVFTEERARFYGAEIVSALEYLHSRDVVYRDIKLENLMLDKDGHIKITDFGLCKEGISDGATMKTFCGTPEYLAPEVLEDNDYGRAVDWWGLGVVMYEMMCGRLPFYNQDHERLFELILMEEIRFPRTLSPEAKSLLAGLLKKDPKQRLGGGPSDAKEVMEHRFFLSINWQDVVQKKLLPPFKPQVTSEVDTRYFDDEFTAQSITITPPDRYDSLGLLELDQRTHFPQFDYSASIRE

C[C@@H](c1ccccc1)n1nnc2cnc3ccc(-c4cnc5[nH]ccc5c4)cc3c21
Activity [1]: 81% | Activity (Mus musculus): -1% | Activity [2]: 129% | Activity [3]: 48% | Kd [4]: > 10 µM | IC50 [5]: > 10 µM | Activity (Homo sapiens [6]): 83% | Activity [7]: 107% | Activity [8]: 103% | Activity (Homo sapiens [9]): 82% | Activity [10]: 76% | Activity [11]: 41% | Activity [12]: Active | Activity [13]: 51% | Activity [14]: 89% | Activity [15]: 74% | Activity [16]: 63% | Activity [17]: 9% | Activity [18]: 86% | Activity [19]: 61%
